Assay results from the RNAGym collection of RNA variant scans (doi:10.1002/anie.201605470).

B1: Osa-1-4 twister ribozyme (parent)
chain: CCGCCUAACACUGCCAAUGCCGGUCCCAAGCCCGGAUAAAAGUGGAGGGGGCGG

Variants of: B1
Assay: self-cleavage, relative activity (ratio to wild type); higher = more cleavage; co-transcriptional
In short: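 A DNA template for a 54-nucleotide Oryza sativa twister ribozyme was synthesised with 97 % wild-type base and 1 % of each other base at the 48 positions downstream of the cleavage site. It was transcribed in vitro for 2 h at 37 °C, allowing co-transcriptional self-cleavage, then reverse-transcribed with a template-switching oligonucleotide, PCR-amplified and deep-sequenced. Cleavage status was scored from reads with or without upstream sequence. Relative activity is fraction cleaved normalised to wild type.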

Variant	self-cleavage
CCGCCUAUCACUGCCAAUGCCGGUCCCAAGCCCGGAUAAAAGUGCAGGGGGCGG [A8U G45C]	0.04
CCGCCUAUCACUGCCAAUGCCGGUCCCAAGCCCGGAUAAAAGUGUAGGGGGCGG [A8U G45U]	0.08
CCGCCUAUCACUGCCAAUGCCGGUCCCAAGCCCGGAUAAAAGUGAAGGGGGCGG [A8U G45A]	0.05
CCGCCUAUCACUGCCAAUGCCGGUCCCAAGCCCGGAUAAAAGGGGAGGGGGCGG [A8U U43G]	0.08
CCGCCUAUCACUGCCAAUGCCGGUCCCAAGCCCGGAUAAAAGCGGAGGGGGCGG [A8U U43C]	0.08
CCGCCUAUCACUGCCAAUGCCGGUCCCAAGCCCGGAUAAAAGAGGAGGGGGCGG [A8U U43A]	0.09
CCGCCUAAAACUGCCAAUGCCGGUCCCAAGCCCGGAUAAAACUGGAGGGGGCGG [C9A G42C]	0.04
CCGCCUAAAACUGCCAAUGCCGGUCCCAAGCCCGGAUAAAAAUGGAGGGGGCGG [C9A G42A]	0.09
CCGCCUAAAACUGCCAAUGCCGGUCCCAAGCCCGGAUAAAAUUGGAGGGGGCGG [C9A G42U]	0.03
CCGCCUAAAACUGCCAAUUCCGGUCCCAAGCCCGGAUAAAAGUGGAGGGGGCGG [C9A G19U]	0.07
CCGCCUAAAACUGCCAAUCCCGGUCCCAAGCCCGGAUAAAAGUGGAGGGGGCGG [C9A G19C]	0.04
CCGCCUAAAACUGCCAAUACCGGUCCCAAGCCCGGAUAAAAGUGGAGGGGGCGG [C9A G19A]	0.1
CCGCCUAUCACUGCCAAUGCCGGUCCCAAGCCCGGAUAAAAGUCGAGGGGGCGG [A8U G44C]	0.09
CCGCCUAUCACUGCCAAUGCCGGUCCCAAGCCCGGAUAAAAGUAGAGGGGGCGG [A8U G44A]	0.27
CCGCCUAUCACUGCCAAUGCCGGUCCCAAGCCCGGAUAAAAGUUGAGGGGGCGG [A8U G44U]	0.13
CCGCCUAUCACUGCCAAUGCCGGUCCCAAGCCCGGAUAAAAGUGGAGGGGCCGG [A8U G51C]	0.04
CCGCCUAUCACUGCCAAUGCCGGUCCCAAGCCCGGAUAAAAGUGGAGGGGACGG [A8U G51A]	0.14
CCGCCUAUCACUGCCAAUGCCGGUCCCAAGCCCGGAUAAAAGUGGAGGGGUCGG [A8U G51U]	0.08
CCGCCUAUCACUGCCAAUGCCGGUCCCAAGCCCGGAUAAAAGUGGAGGGAGCGG [A8U G50A]	0.26
CCGCCUAUCACUGCCAAUGCCGGUCCCAAGCCCGGAUAAAAGUGGAGGGCGCGG [A8U G50C]	0.24
CCGCCUAUCACUGCCAAUGCCGGUCCCAAGCCCGGAUAAAAGUGGAGGGUGCGG [A8U G50U]	0.35
CCGCCUAAAACUGCCAAUGCCGGUCCCAACCCCGGAUAAAAGUGGAGGGGGCGG [C9A G30C]	0.02
CCGCCUAAAACUGCCAAUGCCGGUCCCAAUCCCGGAUAAAAGUGGAGGGGGCGG [C9A G30U]	0.01
CCGCCUAAAACUGCCAAUGCCGGUCCCAAACCCGGAUAAAAGUGGAGGGGGCGG [C9A G30A]	0.02
CCGCCUAUCACCGCCAAUGCCGGUCCCAAGCCCGGAUAAAAGUGGAGGGGGCGG [A8U U12C]	0.06

Variant	self-cleavage
CCGCCUAUCACAGCCAAUGCCGGUCCCAAGCCCGGAUAAAAGUGGAGGGGGCGG [A8U U12A]	0.1
CCGCCUAUCACGGCCAAUGCCGGUCCCAAGCCCGGAUAAAAGUGGAGGGGGCGG [A8U U12G]	0.07
CCGCCUAUCACUGCCAAUGCCGGUCCCAAGCCCGGAUAAAAGUGGAGCGGGCGG [A8U G48C]	0.05
CCGCCUAUCACUGCCAAUGCCGGUCCCAAGCCCGGAUAAAAGUGGAGAGGGCGG [A8U G48A]	0.05
CCGCCUAUCACUGCCAAUGCCGGUCCCAAGCCCGGAUAAAAGUGGAGUGGGCGG [A8U G48U]	0.04
CCGCCUAUCACUGCCAAUGCCGGCCCCAAGCCCGGAUAAAAGUGGAGGGGGCGG [A8U U24C]	0.05
CCGCCUAUCACUGCCAAUGCCGGACCCAAGCCCGGAUAAAAGUGGAGGGGGCGG [A8U U24A]	0.03
CCGCCUAUCACUGCCAAUGCCGGGCCCAAGCCCGGAUAAAAGUGGAGGGGGCGG [A8U U24G]	0.02
CCGCCUAUCACUGCCAAUGCCGGUCCCAAGCCCGGAUAAAAGUGGAGGGGGUGG [A8U C52U]	0.57
CCGCCUAUCACUGCCAAUGCCGGUCCCAAGCCCGUAUAAAAGUGGAGGGGGCGG [A8U G35U]	0.18
CCGCCUAUCACUGCCAAUGCCGGUCCCAAGCCCGCAUAAAAGUGGAGGGGGCGG [A8U G35C]	0.08
CCGCCUAUCACUGCCAAUGCCGGUCCCAAGCCCGAAUAAAAGUGGAGGGGGCGG [A8U G35A]	0.27
CCGCCUAUCACUGCCAAUGCCGGUCCCAAGCCCGGAUAAAAGUGGAGGGGGCGU [A8U G54U]	0.32
CCGCCUAUCACUGCCAAUGCCGGUCCCAAGCCCGGAUAAAAGUGGAGGGGGCGA [A8U G54A]	0.17
CCGCCUAUCACUGCCAAUGCCGGUCCCAAGCCCGGAUAAAAGUGGAGGGGGCGC [A8U G54C]	0.13
CCGCCUAAAACUGCCAAUGCCGCUCCCAAGCCCGGAUAAAAGUGGAGGGGGCGG [C9A G23C]	0.01
CCGCCUAAAACUGCCAAUGCCGAUCCCAAGCCCGGAUAAAAGUGGAGGGGGCGG [C9A G23A]	0.06
CCGCCUAAAACUGCCAAUGCCGUUCCCAAGCCCGGAUAAAAGUGGAGGGGGCGG [C9A G23U]	0.02
CCGCCUAUCACUGCCAAUGCCGGUCCCAAGCCCGGAUAAAAUUGGAGGGGGCGG [A8U G42U]	0.03
CCGCCUAUCACUGCCAAUGCCGGUCCCAAGCCCGGAUAAAACUGGAGGGGGCGG [A8U G42C]	0.06
CCGCCUAUCACUGCCAAUGCCGGUCCCAAGCCCGGAUAAAAAUGGAGGGGGCGG [A8U G42A]	0.1
CCGCCUAAAACUUCCAAUGCCGGUCCCAAGCCCGGAUAAAAGUGGAGGGGGCGG [C9A G13U]	0.04
CCGCCUAAAACUACCAAUGCCGGUCCCAAGCCCGGAUAAAAGUGGAGGGGGCGG [C9A G13A]	0.02
CCGCCUAAAACUCCCAAUGCCGGUCCCAAGCCCGGAUAAAAGUGGAGGGGGCGG [C9A G13C]	0.03
CCGCCUAUCACUGCCAAUGCCGGUCCCAAGCCCGGACAAAAGUGGAGGGGGCGG [A8U U37C]	0.36

Variant	self-cleavage
CCGCCUAUCACUGCCAAUGCCGGUCCCAAGCCCGGAAAAAAGUGGAGGGGGCGG [A8U U37A]	0.31
CCGCCUAUCACUGCCAAUGCCGGUCCCAAGCCCGGAGAAAAGUGGAGGGGGCGG [A8U U37G]	0.54
CCGCCUAUCACUUCCAAUGCCGGUCCCAAGCCCGGAUAAAAGUGGAGGGGGCGG [A8U G13U]	0.02
CCGCCUAUCACUCCCAAUGCCGGUCCCAAGCCCGGAUAAAAGUGGAGGGGGCGG [A8U G13C]	0.03
CCGCCUAUCACUACCAAUGCCGGUCCCAAGCCCGGAUAAAAGUGGAGGGGGCGG [A8U G13A]	0.05
CCGCCUAAAACUGCCAAUGCCGGUCCCAAGCCCGGAUAAAAGUGCAGGGGGCGG [C9A G45C]	0.01
CCGCCUAAAACUGCCAAUGCCGGUCCCAAGCCCGGAUAAAAGUGAAGGGGGCGG [C9A G45A]	0.04
CCGCCUAAAACUGCCAAUGCCGGUCCCAAGCCCGCAUAAAAGUGGAGGGGGCGG [C9A G35C]	0.11
CCGCCUAAAACUGCCAAUGCCGGUCCCAAGCCCGAAUAAAAGUGGAGGGGGCGG [C9A G35A]	0.24
CCGCCUAAAACUGCCAAUGCCGGUCCCAAGCCCGUAUAAAAGUGGAGGGGGCGG [C9A G35U]	0.32
CCGCCUAAAACUGCCAAUGCCGGUCCCAAGCCCGGAUAAAAGUUGAGGGGGCGG [C9A G44U]	0.63
CCGCCUAAAACUGCCAAUGCCGGUCCCAAGCCCGGAUAAAAGUCGAGGGGGCGG [C9A G44C]	0.5
CCGCCUAAAACUGCCAAUGCCGGUCCCAAGCCCGGAUAAAAGUAGAGGGGGCGG [C9A G44A]	0.47
CCGCCUAUCACUGCCAAUGCCGGUCCCAAGCCCGGAUAAAAGUGGAAGGGGCGG [A8U G47A]	0.06
CCGCCUAUCACUGCCAAUGCCGGUCCCAAGCCCGGAUAAAAGUGGACGGGGCGG [A8U G47C]	0.05
CCGCCUAUCACUGCCAAUGCCGGUCCCAAGCCCGGAUAAAAGUGGAUGGGGCGG [A8U G47U]	0.05
CCGCCUAAAACUGCCAAUGCCGGUCCCAAGCCCGGAUAAAAGUGGAGGGGGCGG [C9A]	0.48
CCGCCUAAAACUGCCAAUGCCAGUCCCAAGCCCGGAUAAAAGUGGAGGGGGCGG [C9A G22A]	0.34
CCGCCUAAAACUGCCAAUGCCCGUCCCAAGCCCGGAUAAAAGUGGAGGGGGCGG [C9A G22C]	0.03
CCGCCUAAAACUGCCAAUGCCUGUCCCAAGCCCGGAUAAAAGUGGAGGGGGCGG [C9A G22U]	0.12
CCGCCUAUCACUGCCAAUGCCGGUCCCAAGCCCGGAUAAAAGUGGAGGGGGCUG [A8U G53U]	0.1
CCGCCUAUCACUGCCAAUGCCGGUCCCAAGCCCGGAUAAAAGUGGAGGGGGCCG [A8U G53C]	0.05
CCGCCUAUCACUGCCAAUGCCGGUCCCAAGCCCGGAUAAAAGUGGAGGGGGCAG [A8U G53A]	0.12
CCGCCUAUCACUGCCAAUUCCGGUCCCAAGCCCGGAUAAAAGUGGAGGGGGCGG [A8U G19U]	0.05
CCGCCUAUCACUGCCAAUACCGGUCCCAAGCCCGGAUAAAAGUGGAGGGGGCGG [A8U G19A]	0.08

Variant	self-cleavage
CCGCCUAUCACUGCCAAUCCCGGUCCCAAGCCCGGAUAAAAGUGGAGGGGGCGG [A8U G19C]	0.03
CCGCCUAUCACUGCCAAUGCCGGUCCCAAGCCCAGAUAAAAGUGGAGGGGGCGG [A8U G34A]	0.13
CCGCCUAUCACUGCCAAUGCCGGUCCCAAGCCCUGAUAAAAGUGGAGGGGGCGG [A8U G34U]	0.1
CCGCCUAUCACUGCCAAUGCCGGUCCCAAGCCCCGAUAAAAGUGGAGGGGGCGG [A8U G34C]	0.09
CCGCCUAUCACUGCCAAUGCCGGUCCCAAGCCCGGAUAAAAGUGGAGGCGGCGG [A8U G49C]	0.04
CCGCCUAUCACUGCCAAUGCCGGUCCCAAGCCCGGAUAAAAGUGGAGGAGGCGG [A8U G49A]	0.05
CCGCCUAUCACUGCCAAUGCCGGUCCCAAGCCCGGAUAAAAGUGGAGGUGGCGG [A8U G49U]	0.05
CCGCCUAUCACUGCCAAUGCCAGUCCCAAGCCCGGAUAAAAGUGGAGGGGGCGG [A8U G22A]	0.12
CCGCCUAUCACUGCCAAUGCCUGUCCCAAGCCCGGAUAAAAGUGGAGGGGGCGG [A8U G22U]	0.08
CCGCCUAUCACUGCCAAUGCCCGUCCCAAGCCCGGAUAAAAGUGGAGGGGGCGG [A8U G22C]	0.03
CCGCCUAAAACUGCCAAUGCCGGUCCCAAGCCCCGAUAAAAGUGGAGGGGGCGG [C9A G34C]	0.08
CCGCCUAAAACUGCCAAUGCCGGUCCCAAGCCCAGAUAAAAGUGGAGGGGGCGG [C9A G34A]	0.19
CCGCCUAAAACUGCCAAUGCCGGUCCCAAGCCCUGAUAAAAGUGGAGGGGGCGG [C9A G34U]	0.11
CCGCCUAUCACUGCCAAUGCCGGUCCCAAACCCGGAUAAAAGUGGAGGGGGCGG [A8U G30A]	0.02
CCGCCUAUCACUGCCAAUGCCGGUCCCAAUCCCGGAUAAAAGUGGAGGGGGCGG [A8U G30U]	0.02
CCGCCUAUCACUGCCAAUGCCGGUCCCAACCCCGGAUAAAAGUGGAGGGGGCGG [A8U G30C]	0.03
CCGCCUAUCACUGCCAAAGCCGGUCCCAAGCCCGGAUAAAAGUGGAGGGGGCGG [A8U U18A]	0.39
CCGCCUAUCACUGCCAACGCCGGUCCCAAGCCCGGAUAAAAGUGGAGGGGGCGG [A8U U18C]	0.26
CCGCCUAUCACUGCCAAGGCCGGUCCCAAGCCCGGAUAAAAGUGGAGGGGGCGG [A8U U18G]	0.56
CCGCCUAUCACUGCCAAUGCCGUUCCCAAGCCCGGAUAAAAGUGGAGGGGGCGG [A8U G23U]	0.03
CCGCCUAUCACUGCCAAUGCCGAUCCCAAGCCCGGAUAAAAGUGGAGGGGGCGG [A8U G23A]	0.08
CCGCCUAUCACUGCCAAUGCCGCUCCCAAGCCCGGAUAAAAGUGGAGGGGGCGG [A8U G23C]	0.04
